OX1R antag-1 = blocks the human orexin 1 receptor. O43613. CHO/OX1R cells, Fluo-8 calcium fluorescence, orexin A. inhibition, % at 5 µM. 330,000 compounds, 0.43% hits;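 active means inhibition above its plate's threshold, mean inhibition of all tested compounds on the plate plus 3 SD, cut at about 37% in these data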;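 further: 0% = orexin A challenge wells and 100% = SB-334867-A antagonist wells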
OX1R antag-2 = OX1R (human) antagonism; 330,000 compounds, 1.8% hits; OX1R-expressing cells, FRET antagonist read-out; AID 485270; O43613; inhibition, % at 6.6 µM; in the data active means inhibition mostly above about 38%, no sharp cut-off; inactive means mostly below about 40%;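 further: 0% = agonist challenge alone and 100% = reference antagonist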
TAAR1 antag = antagonists of human TAAR1; CHO RD-HGA16 TAAR1, Fluo-8 calcium fluorescence, antagonist; AID 624466; inhibition, % at 3 µM; 360,000 compounds, 1.5% hits; Q96RJ0;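 active means inhibition above a per-plate cutoff, the mean inhibition of test compounds on that plate plus 3 SD, cut at about 49% in these data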;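 further: 0% = DMSO plus EC80 beta-PEA response and 100% = DMSO alone without agonist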
Target sequence (Q96RJ0 whole entry, looked up): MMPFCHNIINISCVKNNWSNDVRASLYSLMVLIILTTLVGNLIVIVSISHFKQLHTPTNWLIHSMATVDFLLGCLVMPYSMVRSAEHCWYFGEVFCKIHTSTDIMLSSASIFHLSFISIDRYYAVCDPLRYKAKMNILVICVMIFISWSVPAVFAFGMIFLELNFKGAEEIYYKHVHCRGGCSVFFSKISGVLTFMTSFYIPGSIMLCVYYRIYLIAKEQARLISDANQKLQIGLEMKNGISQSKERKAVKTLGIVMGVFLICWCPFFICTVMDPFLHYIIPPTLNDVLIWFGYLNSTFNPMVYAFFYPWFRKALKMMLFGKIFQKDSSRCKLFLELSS
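System: CHO RD-HGA16 cells bearing hTAAR1. Reagent: EC80 β-phenethylamine stimulus. Schedule: seeding 17-24 h prior, 75-min 37 °C, 30-min RT dye loading. Signal: Fluo-8 intracellular calcium dye fluorescence, real-time kinetic reads. Read-out: % inhibition from peak post-agonist over basal fluorescence ratio. Benchmarks: vehicle wells and EC80 agonist wells. Replicates: n of 1.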
CHO parental Ca = counter-screen for OX1R antagonists: effect in parental CHO cells; inhibition, % at 5.6 µM; 330,000 compounds, 0.63% hits; AID 463079; parental CHO-K1, ATP-induced calcium, Fluo-8 fluorescence;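 active means inhibition above that plate's mean sample inhibition plus 3 SD, cut at about 26% in these data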;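 further: 0% = ATP-challenged DMSO wells and 100% = DMSO wells without ATP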
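material = parental CHO cells | also added = ATP as calcium-mobilizing challenge | dosing = single point at 5.6 µM | detection = intracellular calcium via Fluo-8 no-wash fluorescent dye | read-out = % inhibition | benchmarks = low control ATP plus DMSO, high control DMSO only | repeats = one well per compound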
TAAR1 agonist = human TAAR1 agonism; activation, % at 3 µM; Q96RJ0; AID 624467; CHO RD-HGA16 TAAR1, Fluo-8 calcium fluorescence; vehicle wells 0%, saturating PEA agonist 100%; 360,000 compounds, 0.99% hits;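 active means activation above the mean activation of all test compounds in the run plus 3 SD, cut at about 38% in these data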
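test system = CHO RD-HGA16 cells carrying human TAAR1 plus Gα16 | schedule = 17-24 h seeding, 75 min 37 °C dye, 30 min RT | compound dosing = 3 µM single concentration | control set = DMSO and PEA EC100 | replicates = n 1 | signal = Fluo-8 fluorescence, 5 s baseline then 140 s kinetic read | measure = percent activation vs PEA EC100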
TAAR1 ag conf = confirmation of human TAAR1 agonists; shares compounds with TAAR1 agonist; CHO RD-HGA16 TAAR1, Fluo-8 calcium fluorescence; scaled: DMSO 0%, maximal phenethylamine 100%; activation, % at 3 µM; 2,400 compounds, 82% hits;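 active means activation above a cutoff set at the run's mean compound activation plus 3 SD, cut at about 39% in these data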
Ga16 ag counter = nonselective agonist in parental cells, TAAR1 agonist counter-screen; 2,400 compounds, 50% hits; AID 651787; shares compounds with TAAR1 agonist; CHO-Ga16 parental, Fluo-8 calcium fluorescence; normalized to maximal ATP response, DMSO zero; activation, % at 3 µM;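 active means activation above the run cutoff, the mean activation over all tested wells plus 3 SD, cut at about 12% in these data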;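 further: 0% = DMSO wells and 100% = maximal ATP response on the peak over basal ratio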
TAAR1 desens = human TAAR1 agonist that also desensitizes the receptor; shares compounds with TAAR1 agonist; inhibition, % at 3 µM; 2,400 compounds, 46% hits; CHO RD-HGA16 hTAAR1, Fluo-8 calcium, beta-PEA response inhibition;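 active means inhibition above the run cutoff, the mean inhibition of all test compounds plus 3 SD, cut at about 49% in these data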;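 further: beta-PEA stimulus applied at its EC80; loss of beta-PEA calcium signal after compound pretreatment read as receptor desensitization; 0% = DMSO with beta-PEA at EC80 and 100% = DMSO alone without agonist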
Ga16 nonsel ant = counter-screen for TAAR1 agonists: nonselective Ga16 antagonists; shares compounds with TAAR1 agonist; CHO-Ga16 ATP-induced calcium, Fluo-8 fluorescence; inhibition, % at 3 µM; 2,400 compounds, 39% hits; AID 651952;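 active means inhibition above the plate's mean compound inhibition plus 3 SD, computed per plate, cut at about 22% in these data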;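 further: 0% = EC80 ATP with DMSO and 100% = DMSO wells without ATP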
An asterisk follows results filed as active; x = no result given. Most compounds without a hit are left out; they make up all but 3.9% or so of the library.

SMILES	OX1R antag-1	OX1R antag-2	TAAR1 antag	CHO parental Ca	TAAR1 agonist	TAAR1 ag conf	Ga16 ag counter	TAAR1 desens	Ga16 nonsel ant
COC(=O)C1=C(C)N(C)C(=NCc2ccc3c(c2)OCO3)NC1c1ccc(Cl)cc1 (stereo unspecified)	x	x	8	x	5	x	x	x	x
O=C(CNC(=O)c1ccccc1F)N/N=C\C=C\c1ccccc1	-9	-3	29	1	42*	67*	0	56*	3
CCCCNC(=O)c1[nH]c(=O)cnc1-c1ccccc1	x	x	-22	x	1	x	x	x	x
O=C(Cc1coc2cc(O)ccc12)NNC(=O)c1ccc(Br)s1	6	4	-5	-16	7	x	x	x	x
CC(C)c1c(C(=O)N/N=C/c2ccsc2)nnn1-c1nonc1N	-23	0	2	-3	105*	124*	82*	43	17
Cc1cc(C)c2c(=O)n(CC(=O)Nc3ccc(Br)c(C)c3)sc2n1	-5	15	53*	-2	86*	100*	68*	71*	64*
Cc1ccc2nc(-c3cccc(SC4CCCCC4)c3)c(NC3CCCCC3)n2c1	-15	3	-4	-20	5	x	x	x	x
O=C1Nc2ccccc2C(=O)C1(Cl)Cc1ccccc1 (stereo unspecified)	10	23	9	-11	47*	17	8	24	7
CCC(CC)C(C(=O)NCc1ccccc1)N1CCN(CCN2CCOCC2)CC1 (stereo unspecified)	x	x	-27	x	6	x	x	x	x
O=C(NCC(c1ccco1)N1CCc2ccccc2C1)c1ccc(Br)cc1 (stereo unspecified)	-18	27	20	-24	45*	24	2	11	13
COc1cccc(CN2CCNC(=O)C2CC(=O)N2CCOc3ccccc3C2)c1OC (stereo unspecified)	-25	7	-1	-22	66*	73*	0	24	9
Cc1cccc(Nc2nc(NCc3ccco3)c3ccccc3n2)c1	44	19	31	74*	70*	50*	4	48	28*
CC(=O)c1ccc(Oc2ccc(C(C)=O)cc2)cc1	-10	39	9	-9	5	x	x	x	x
CC(C)(C)c1ccc(OCCNCc2ccccc2)cc1	-19	0	14	-14	71*	72*	34*	21	11
Cc1ccnc(N/C=C(\C#N)c2nc(-c3cccc(Br)c3)cs2)c1	13	-1	68*	20	124*	77*	86*	68*	63*
CCOC(=O)[C@@H]1[C@H]2COc3ccccc3[C@@H]2N2C(=O)N(c3ccc(C(F)(F)F)cc3)C(=O)[C@@]12C	-19	3	6	-17	18	x	x	x	x
CC1CN(C(C)C(=O)NNC(=O)c2ccc(F)cc2)CC(C)O1 (stereo unspecified)	-17	3	-21	-5	3	x	x	x	x
CC(C)OC(=O)c1ccc(NC(=S)NC(=O)c2cncc(Br)c2)cc1	-16	-8	-6	-18	-1	x	x	x	x
C/C(=N/NC(=O)c1ccncc1)c1ccc(NC(=O)c2ccccc2)cc1	x	x	19	x	3	x	x	x	x
O=C(COC(=O)CSc1ccc(Cl)cc1)Nc1ccccc1	-6	9	10	-6	1	x	x	x	x

Screening data as filed in PubChem.
